The full list was thinned out, with hits kept by preference.
T cruzi HTS = inhibitors of intracellular Trypanosoma cruzi, primary screen, cell-based, plate reader, single point, set 2; intracellular Trypanosoma cruzi in host cells; activity score (inhibition), % at 5.01 µM; actives 4.9% (n = 22,000); AID 651903, 2012; in the data active = activity score above about 55%;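 also: parasites and compound incubated about four days before reading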
INS-1E ATP HTS = protection of INS-1E cells from cytokine death, primary screen, ATP luminescence, single point. INS-1E cytokine-induced death, 48 h; normalised: neutral wells 0, positive control 100. protection from cytokine-induced ATP loss, % at 10 µM. actives 0.1% (n = 20,000). AID 488910, 2010;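 active = mean replicate protection from cytokine-induced ATP loss at least 50% and at least 75% of replicates each reaching 50%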
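Assay system: INS-1E rat cells / Quantity: 8000 cells per well / Medium: RPMI without phenol red, 5% FBS / Probe or stimulus: three-cytokine cocktail (IFN-γ, TNF-α, IL-1β) / Dosing: one compound concentration, pin transfer / Timing: 48 h co-treatment, 10 min post-lysis read / Technique: CellTiter-Glo luminescence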
A1 apoptosis 2 = A1 inhibitors via caspase activation, primary screen, cell-based, luminescence, HTS, two replicates. MEF A1-2A-BIM cells, caspase-Glo luminescence, 3 h; percent of clofoctol response, DMSO zero. caspase activation, % (no concentration beside the values). 24,000 tested, under 10 active. AID 2465, 2010; in the data active = caspase activation above about 5.9%
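Material: A1-2A-BIM-expressing MEF cells. Buffer or medium: RPMI-1640 plus 10% FBS. Incubation: cells settled overnight, compound exposure 3 h at 37 °C, 5% CO2. Signal: Caspase-Glo 3/7 luminescence, 1 h at room temperature.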
A number is an active result; n = inactive; x = no result shown.

SMILES	T cruzi HTS	INS-1E ATP HTS	A1 apoptosis 2
C[C@H](CO)N1C[C@H](C)[C@H](CN(C)CC2CC2)Oc2c(NC(=O)c3ccncc3)cccc2C1=O	n	n	n
CC(C)NC(=O)Nc1ccc2c(c1)CC(=O)N([C@@H](C)CO)C[C@@H](C)[C@@H](CN(C)Cc1ccc(-c3ccccc3)cc1)O2	n	n	n
Cc1noc(C)c1S(=O)(=O)Nc1ccc2c(c1)CC(=O)N([C@@H](C)CO)C[C@H](C)[C@@H](CN(C)Cc1ccccc1)O2	n	n	n
C[C@@H]1CN([C@H](C)CO)C(=O)Cc2cc(NC(=O)Cc3cn(C)c4ccccc34)ccc2O[C@H]1CN(C)Cc1ccc(Oc2ccccc2)cc1	78	n	x
O=C(N/N=C/c1c(O)ccc2ccccc12)c1ccccn1	x	x	n
C[C@H]1CN([C@@H](C)CO)C(=O)c2cc(N(C)C)ccc2O[C@@H]1CN(C)Cc1ccc(C(=O)Nc2ccccc2N)cc1	n	n	x
Cc1ccc(S(=O)(=O)Nc2ccc3c(c2)C(=O)N([C@H](C)CO)C[C@H](C)[C@@H](CN(C)Cc2ccc(Cl)c(Cl)c2)O3)cc1	n	n	x
C[C@@H]1CCCCO[C@@H](CN(C)Cc2ccc(C(F)(F)F)cc2)[C@@H](C)CN([C@H](C)CO)C(=O)c2cc(NC(=O)Nc3ccc4c(c3)OCO4)ccc2O1	70	n	n
C[C@@H]1CN([C@@H](C)CO)C(=O)c2cccc(NC(=O)c3ccncc3)c2O[C@@H]1CN(C)Cc1ccccc1	n	n	x
O=C(N/N=C/c1cc(Br)cc([N+](=O)[O-])c1O)c1ccccn1	n	n	n
C[C@H]1CN([C@@H](C)CO)C(=O)Cc2cc(NC(=O)NC3CCCCC3)ccc2O[C@@H]1CN(C)Cc1ccc(Cl)c(Cl)c1	65	n	n
C[C@H](CO)N1C[C@H](C)[C@H](CN(C)Cc2ccc(-c3ccccc3)cc2)Oc2ccc(NC(=O)Nc3ccc(C(F)(F)F)cc3)cc2CC1=O	65	n	x
C[C@H]1CN([C@@H](C)CO)C(=O)Cc2cc(NC(=O)Nc3ccc(C(F)(F)F)cc3)ccc2O[C@H]1CN(C)Cc1ccccc1	70	n	x
C[C@H]1CCCCO[C@H](CN(C)C(=O)NC2CCCCC2)[C@@H](C)CN([C@@H](C)CO)C(=O)c2cc(NC(=O)Nc3ccc(C(F)(F)F)cc3)ccc2O1	x	x	n
C[C@@H]1CN([C@@H](C)CO)C(=O)c2cc(NS(=O)(=O)c3ccc(F)cc3)ccc2O[C@H]1CN(C)S(=O)(=O)c1ccccc1	n	n	n
Cc1noc(C)c1S(=O)(=O)Nc1ccc2c(c1)CC(=O)N([C@H](C)CO)C[C@H](C)[C@H](CN(C)Cc1ccc(Oc3ccccc3)cc1)O2	x	n	n
C[C@@H]1CCCCO[C@H](CN(C)C(=O)Nc2ccc(C(F)(F)F)cc2)[C@@H](C)CN([C@H](C)CO)C(=O)c2cc(NC(=O)Nc3ccc(C(F)(F)F)cc3)ccc2O1	65	n	n
C[C@H](CO)N1C[C@H](C)[C@H](CN(C)Cc2ccc(C(=O)Nc3ccccc3N)cc2)Oc2ccc(NS(=O)(=O)c3ccc(Cl)cc3)cc2CC1=O	60	n	x
C[C@H]1CN([C@@H](C)CO)C(=O)Cc2cc(NC(=O)Cc3ccccc3)ccc2O[C@@H]1CN(C)Cc1ccc2c(c1)OCO2	57	n	n
COc1ccc(NC(=O)Nc2ccc3c(c2)CC(=O)N([C@H](C)CO)C[C@H](C)[C@@H](CN(C)Cc2ccc(-c4ccccc4)cc2)O3)cc1	x	x	n
CC1=C2[C@@H](c3ccccc3)OB(O)C[C@@H]2n2c(=O)n(-c3ccccc3)c(=O)n2C1	x	x	n
O=C(O)CCCCCC(=O)N/N=C/c1ccoc1	n	n	n
COc1ccc(NC(=O)Nc2cccc3c2O[C@@H](CN(C)Cc2ccc(Oc4ccccc4)cc2)[C@@H](C)CN([C@@H](C)CO)C3=O)cc1	n	n	n
C[C@H]1CN([C@@H](C)CO)C(=O)CCCn2cc(nn2)CO[C@@H]1CN(C)Cc1ccc(Oc2ccccc2)cc1	n	x	n
C[C@H]1CN([C@@H](C)CO)C(=O)CCCn2nncc2CO[C@@H]1CN(C)S(=O)(=O)c1ccc(-c2ccccc2)cc1	83.7	x	x
SMILES	T cruzi HTS	INS-1E ATP HTS	A1 apoptosis 2
C[C@H](CO)N1C[C@H](C)[C@H](CN(C)S(=O)(=O)c2cccs2)Oc2ncc(C#CCN(C)C)cc2C1=O	n	x	x
C[C@H](CO)N1C[C@H](C)[C@H](CN(C)Cc2ccc3c(c2)OCO3)Oc2c(NC(=O)Nc3ccc(C(F)(F)F)cc3)cccc2C1=O	62	n	n
O=C(CCCCC(=O)N/N=C/C1=CCCCC1)NO	n	n	x
C[C@@H]1CN([C@H](C)CO)C(=O)c2cc(NC(=O)Cc3cn(C)c4ccccc34)ccc2O[C@H]1CN(C)Cc1ccc(-c2ccccc2)cc1	n	n	n
COc1ccc(S(=O)(=O)N(C)C[C@H]2Oc3c(NC(=O)c4cc(C)nn4C)cccc3C(=O)N([C@H](C)CO)C[C@@H]2C)cc1	n	n	n
O=C(CCCCCC(=O)N/N=C/c1ccccn1)NO	x	x	n
C[C@H]1CN([C@@H](C)CO)C(=O)Cc2cc(NS(=O)(=O)c3cccs3)ccc2O[C@@H]1CN(C)S(=O)(=O)c1ccc(F)cc1	n	n	x

Bioassay records: PubChem BioAssay, Broad Institute
